Laboratory results taken from ChEMBL document CHEMBL1799966, “Synthesis and anticancer activity of oxindole derived imidazo[1,5-a]pyrazines” (Eur J Med Chem, 2011).
The source made the active and inactive calls. The rule behind the calls is not given here.

Key:
A549 [1] = experiment: Induction of apoptosis in human A549 cells assessed as intraneucleosomal DNA fragmentation at 6.5 uM after 24 to 48 hrs by agarose gel electrophoresis technique; type: functional, cell-based
How it was run: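 After 24 h and 48 h at 6.5 µM, A549 cells were pelleted, washed in PBS and lysed. The supernatant was treated with SDS and RNase A for 2 h at 56 °C, then proteinase K. DNA was precipitated with ammonium acetate and ice-cold ethanol at −80 °C for 1 h, washed in 80% ethanol, dissolved in TE, and run on 2% agarose gel.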

A549 [2] = experiment: Induction of apoptosis in human A549 cells assessed as nuclear fragmentation at 6.5 uM after 24 to 48 hrs by Hoechst 33342 staining; type: functional, cell-based
How it was run: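 A549 cells were grown 24 h on coverslips at 10,000 cells, then exposed to 6.5 µM for 24 h and 48 h, with 0.001% DMSO vehicle controls. Hoechst 33342 (0.5 µg/mL) with 4% paraformaldehyde was applied for 30 min at 37 °C. Random fields were examined by fluorescence microscopy, scoring relative fluorescence and nuclear fragmentation.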

A549 [3] = experiment: Induction of cell cycle arrest in human A549 cells assessed as accumulation at sub G1 phase at 6.5 uM after 24 hrs by propidium iodide staining-based FACS analysis (reference value: 1.02 %); type: functional
How it was run: (§1)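 A549 cells (1 × 10^6) in six-well plates received 6.5 µM (final) for 24 h or 48 h. Floating and adherent cells were fixed in 70% ethanol, washed in PBS, then stained for 20 min with 50 µg/mL propidium iodide in hypotonic citrate/Triton X-100 buffer with DNase-free RNase A. Cells were analysed by FACS.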

A549 [4] = experiment: Induction of cell cycle arrest in human A549 cells assessed as accumulation at G0/G1 phase at 6.5 uM after 24 hrs by propidium iodide staining-based FACS analysis (reference value: 56.26 %); type: functional; how it was run: as §1
A549 [5] = experiment: Induction of cell cycle arrest in human A549 cells assessed as accumulation at S phase at 6.5 uM after 24 hrs by propidium iodide staining-based FACS analysis (reference value: 19.21 %); type: functional; how it was run: as §1
A549 [6] = experiment: Induction of cell cycle arrest in human A549 cells assessed as accumulation at G2/M phase at 6.5 uM after 24 hrs by propidium iodide staining-based FACS analysis (reference value: 20.92 %); type: functional; how it was run: as §1
A549 [7] = experiment: Induction of cell cycle arrest in human A549 cells assessed as accumulation at sub G1 phase at 6.5 uM after 48 hrs by propidium iodide staining-based FACS analysis (reference value: 1.02 %); type: functional; how it was run: as §1
A549 [8] = experiment: Induction of cell cycle arrest in human A549 cells assessed as accumulation at S phase at 6.5 uM after 48 hrs by propidium iodide staining-based FACS analysis (reference value: 19.21 %); type: functional; how it was run: as §1
A549 [9] = experiment: Induction of cell cycle arrest in human A549 cells assessed as accumulation at G2/M phase at 6.5 uM after 48 hrs by propidium iodide staining-based FACS analysis (reference value: 20.92 %); type: functional; how it was run: as §1
HEK293 = experiment: Cytotoxicity against human HEK293 cells after 48 hrs by MTT assay; type: cell-based; settings: hek293, 48 h
How it was run: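 HEK-293 cells were seeded at 1 × 10^4 cells/well in DMEM with 10% FBS and held 24 h at 37 °C under CO2. Compound diluted in culture medium was added for 48 h. MTT (5 mg/mL stock) was then added for 4 h, formazan dissolved in DMSO, and absorbance read at 540 nm.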

A549 [10] = experiment: Induction of apoptosis in human A549 cells assessed as viable cells at 6.5 uM after 24 hrs using Annexin V-FITC and PI staining by flow cytometry (reference value: 11.1 %); type: functional; settings: A549, 24 h, read-out: Activity
A549 [11] = experiment: Induction of apoptosis in human A549 cells assessed as pre-necrotic cells at 6.5 uM after 24 hrs using Annexin V-FITC and PI staining by flow cytometry (reference value: 0.5 %); type: functional
A549 [12] = experiment: Induction of apoptosis in human A549 cells assessed as viable cells at 6.5 uM after 48 hrs using Annexin V-FITC and PI staining by flow cytometry (reference value: 11.1 %); type: functional; settings: A549, 48 h, read-out: Activity
A549 [13] = experiment: Induction of apoptosis in human A549 cells assessed as apoptotic cells at 6.5 uM after 48 hrs using Annexin V-FITC and PI staining by flow cytometry (reference value: 2.6 %); type: functional
A549 [14] = experiment: Induction of apoptosis in human A549 cells assessed as late apoptotic cells at 6.5 uM after 48 hrs using Annexin V-FITC and PI staining by flow cytometry (reference value: 85.7 %); type: functional
A549 [15] = experiment: Cytotoxicity against human A549 cells; type: functional
NCI-H322M = experiment: Cytotoxicity against human NCI-H322M cells; type: functional
How it was run: (§2)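 NCI 60-cell panel second-stage testing by NCI standard procedures. Compound was dissolved in DMSO and tested at five 10-fold dilutions: 10^-4, 10^-5, 10^-6, 10^-7 and 10^-8 M.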

NCI-H460 = experiment: Cytotoxicity against human NCI-H460 cells; type: functional; how it was run: as §2
HCT-116 = experiment: Cytotoxicity against human HCT116 cells; type: functional; how it was run: as §2
HCT-15 = experiment: Cytotoxicity against human HCT15 cells; type: functional; how it was run: as §2
HT-29 = experiment: Cytotoxicity against human HT-29 cells; type: functional; how it was run: as §2
SW-620 = experiment: Cytotoxicity against human SW620 cells; type: functional
How it was run: (§3)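 NCI 60-cell-line panel protocol. Primary screen used a single 10^-5 M concentration with 48 h incubation, and percent growth was read against untreated cells by sulforhodamine B protein staining. The five-dose follow-up used a DMSO solution at five 10-fold dilutions from 10^-4 to 10^-8 M.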

SF-268 = experiment: Cytotoxicity against human SF268 cells; type: functional; how it was run: as §2
SF-539 = experiment: Cytotoxicity against human SF539 cells; type: functional; how it was run: as §2
U-251 = experiment: Cytotoxicity against human U251 cells; type: functional; how it was run: as §3
PC-3 = experiment: Cytotoxicity against human PC3 cells; type: functional; how it was run: as §2
DU-145 = experiment: Cytotoxicity against human DU145 cells; type: functional; how it was run: as §2
M14 = experiment: Cytotoxicity against human M14 cells; type: functional; how it was run: as §2
SK-MEL-28 = experiment: Cytotoxicity against human SK-MEL-28 cells; type: functional; how it was run: as §3
LOX IMVI = experiment: Cytotoxicity against human LOXIMVI cells; type: functional; how it was run: as §2
SK-MEL-2 = experiment: Cytotoxicity against human SK-MEL-2 cells; type: functional; how it was run: as §2
MDA-MB-435 = experiment: Cytotoxicity against human MDA-MB-435 cells; type: functional; how it was run: as §2
OVCAR-3 = experiment: Cytotoxicity against human OVCAR3 cells; type: functional; how it was run: as §2
OVCAR-8 = experiment: Cytotoxicity against human OVCAR8 cells; type: functional; how it was run: as §2
NCI/ADR-RES = experiment: Cytotoxicity against human NCI/ADR-RES cells; type: functional; how it was run: as §2
786-0 = experiment: Cytotoxicity against human 786-0 cells; type: functional; how it was run: as §2
SN12C = experiment: Cytotoxicity against human SN12C cells; type: functional; how it was run: as §3
TK-10 = experiment: Cytotoxicity against human TK10 cells; type: functional; how it was run: as §3
UO-31 = experiment: Cytotoxicity against human UO31 cells; type: functional; how it was run: as §3
BT-549 = experiment: Cytotoxicity against human BT549 cells; type: functional; how it was run: as §2
MDA-MB-468 = experiment: Cytotoxicity against human MDA-MB-468 cells; type: functional; how it was run: as §2

O=C1Nc2ccccc2/C1=C\c1nc(-c2ccccc2F)n2ccccc12
Activity (A549 [1]): Active
Activity (A549 [2]): Active
Activity (A549 [3]): 1.19%
Activity (A549 [4]): 66.2%
Activity (A549 [5]): 13.51%
Activity (A549 [6]): 17.46%
Activity (A549 [7]): 6.56%
Activity (A549 [8]): 5.74%
Activity (A549 [9]): 10.12%
Activity (HEK293): Non-toxic
viability at 6.5 µM (A549 [10]): 31.2%
Activity (A549 [11]): 0.1%
viability at 6.5 µM (A549 [12]): 8.3%
Activity (A549 [13]): 87.4%
Activity (A549 [14]): 3.4%
GI50 (A549 [15]): 3.46 µM
GI50 (NCI-H322M): 4.16 µM
GI50 (NCI-H460): 2.17 µM
GI50 (HCT-116): 1.97 µM
GI50 (HCT-15): 13 µM
GI50 (HT-29): 3.5 µM
GI50 (SW-620): 3.97 µM
GI50 (SF-268): 4.65 µM
GI50 (SF-539): 3.1 µM
GI50 (U-251): 2.57 µM
GI50 (PC-3): 6.81 µM
GI50 (DU-145): 3.26 µM
GI50 (M14): 5.65 µM
GI50 (SK-MEL-28): 3.71 µM
GI50 (LOX IMVI): 4.15 µM
GI50 (SK-MEL-2): 6.81 µM
GI50 (MDA-MB-435): 3.95 µM
GI50 (OVCAR-3): 1.9 µM
GI50 (OVCAR-8): 2.49 µM
GI50 (NCI/ADR-RES): 3.36 µM
GI50 (786-0): 3.44 µM
GI50 (SN12C): 4.32 µM
GI50 (TK-10): 4.05 µM
GI50 (UO-31): 2.12 µM
GI50 (BT-549): 3.36 µM
GI50 (MDA-MB-468): 1.54 µM
